# Results from publication PMC4544744 (Nature chemical biology, 2015).
# Where “and” joins values, the source holds several entries; their conditions need not be identical. Identical values can stand only once.
# What was measured:
# WT Dcs1p = test: 31P NMR degradation; type: biochemical, S. cerevisiae
# In short: (§1)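 Recombinant S. cerevisiae Dcs1p, expressed in E. coli BL21(DE3) codon plus and purified by Ni-NTA, TEV tag cleavage and size exclusion into 25 mM Hepes pH 8.0, 25 mM NaCl made in 100% D2O. 0.5 mM m7GpppG mixed with 50 nM enzyme at 27°C. Successive 31P spectra recorded over several hours, following substrate conversion to m7GMP and GDP.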
# Dcs1p WT (H268N) [1] = target: T1, Dcs1p WT (H268N) (Saccharomyces cerevisiae, UniProt Q06151, H268N); test: Methyl NMR spectra, formation of asymmetric conformation; design: species or system S. cerevisiae
# T1 sequence (Q06151 whole entry H268N): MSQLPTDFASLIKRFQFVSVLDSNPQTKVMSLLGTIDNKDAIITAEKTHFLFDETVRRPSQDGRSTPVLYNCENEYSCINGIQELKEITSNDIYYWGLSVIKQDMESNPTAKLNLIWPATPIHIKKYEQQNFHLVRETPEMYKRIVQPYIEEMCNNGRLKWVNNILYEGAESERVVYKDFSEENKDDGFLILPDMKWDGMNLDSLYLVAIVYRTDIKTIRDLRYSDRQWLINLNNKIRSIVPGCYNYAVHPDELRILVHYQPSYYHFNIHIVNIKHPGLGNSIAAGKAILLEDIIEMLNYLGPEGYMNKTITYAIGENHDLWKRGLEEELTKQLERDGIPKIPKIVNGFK
# Dcs1p Y94A = test: 31P NMR degradation; type: biochemical, S. cerevisiae; settings: Y94A enzyme; 31P NMR time series, 14 h
# In short: as §1
# Dcs1p WT (H268N) [2] = target: T1, Dcs1p WT (H268N); test: NMR titration; design: species or system S. cerevisiae; settings: Kd open site (second binding event), determined using NMR
# In short: (§2)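 Deuterated, Ile/Met methyl-labelled Dcs1p (H268N), 0.25 mM dimer in D2O buffer pH 8.0 at 27°C. Methyl-TROSY spectra recorded during stepwise m7GpppG addition, up to 20 molar equivalents (5 mM). Peak positions and intensities from all titration points fitted simultaneously to a sequential two-site binding model. Kd given as mean ± s.d. from Monte Carlo simulations varying data within their errors.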
# Dcs1p K126A [3] = test: Longitudinal exchange NMR, domain flipping motions; design: species or system S. cerevisiae
# Dcs1p K126A (H268N) [4] = target: T2, Dcs1p K126A (H268N) (Saccharomyces cerevisiae, UniProt Q06151, H268N/K126A); test: NMR titration; design: species or system S. cerevisiae; settings: Kd open site (second binding event), determined using NMR
# T2 sequence (Q06151 whole entry K126A/H268N): as the sequence (Q06151 whole entry H268N) above, with K126A counted along it
# In short: as §2
# Dcs1p K126A [5] = test: 31P NMR degradation; type: biochemical, S. cerevisiae; settings: high substrate excess
# Dcs1p K126A (H268N) [6] = target: T2, Dcs1p K126A (H268N); test: ITC; type: binding, S. cerevisiae
# In short: (§3)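 Recombinant yeast Dcs1p carrying H268N, full length or C-terminal domain, purified by Ni-NTA, TEV cleavage and size exclusion. ITC at 25°C: m7GpppG or m7GMP injected into 0.5 mM enzyme solution.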
# Dcs1p WT (H268N) [7] = target: T1, Dcs1p WT (H268N); test: Longitudinal exchange NMR, domain flipping motions; design: species or system S. cerevisiae
# In short: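 Methyl-TROSY longitudinal exchange spectra recorded with m7GpppG at 1:1, 1:2.5, 1:5 and 1:20 molar ratios. Mixing times 3–1000 ms. Rates fitted from auto- and cross-peak intensities versus mixing time.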
# DcpS = settings: cited from earlier work
# [8] = target: Dcs1p WT (H268N), full length (Saccharomyces cerevisiae, UniProt Q06151, H268N); test: ITC; type: binding, S. cerevisiae
# Sequence of Dcs1p WT (H268N), full length (Q06151 whole entry H268N): as the sequence (Q06151 whole entry H268N) above
# In short: as §3
smiles,measurement,setting,value
Nc1nc2c(ncn2[C@@H]2O[C@H](COP(=O)(O)OP(=O)(O)OP(=O)(O)OC[C@H]3O[C@@H](n4cnc5c(=O)[nH]c(N)nc54)[C@H](O)[C@@H]3O)[C@@H](O)[C@H]2O)c(=O)[nH]1 [GpppG],enzymatic turnover / hydrolysis,"WT Dcs1p; WT enzyme, 31P NMR time series, 14 h",did not detect enzymatic turnover
same,formation of asymmetric conformation,Dcs1p WT (H268N) [1],observed no resonances corresponding to the asymmetric conformation
C[n+]1cn([C@@H]2O[C@H](COP(=O)([O-])OP(=O)(O)OP(=O)(O)OC[C@H]3O[C@@H](n4cnc5c(=O)[nH]c(N)nc54)[C@H](O)[C@@H]3O)[C@@H](O)[C@H]2O)c2nc(N)[nH]c(=O)c21 [m7GpppG],enzymatic turnover / hydrolysis,Dcs1p Y94A,did not detect enzymatic turnover
same,Kd,Dcs1p WT (H268N) [2],105 µM
same,Turnover rate (kcat),"WT Dcs1p; high substrate excess, 0.5 mM substrate, 50 nM enzyme, 27°C",0.27 s^−1 under high substrate excess
same,Flipping rate,"Dcs1p K126A [3]; K126A (H268N), under high and low substrate excess",< 1 Hz under high and low substrate excess
same,domain flipping rate,"Dcs1p K126A [3]; K126A, substrate excess, based on detection limit of the experiment",less than 1 s^−1
same,Kd,Dcs1p K126A (H268N) [4],196 µM
same,Turnover rate (kcat),Dcs1p K126A [5],0.48 s^−1 under high substrate excess
same,Kd,Dcs1p K126A (H268N) [6],0.24 µM
same,domain flipping (exchange) rate,"Dcs1p WT (H268N) [7]; 20-fold excess of substrate over dimeric enzyme, inactive H268N",35.4 (± 4.8) s^−1 and 35.4 s^−1
same,Flipping rate,Dcs1p WT (H268N) [7]; low substrate excess,8 Hz
"C[n+]1cn([C@@H]2O[C@H](COP(=O)(O)OP(=O)(O)O)[C@@H](O)[C@H]2O)c2nc(N)[nH]c(=O)c21 [m^7GDP, 7-methylguanosine diphosphate]",hydrolysis,DcpS,not hydrolysed efficiently
"C[n+]1cn([C@@H]2O[C@H](COP(=O)([O-])O)[C@@H](O)[C@H]2O)c2nc(N)[nH]c(=O)c21 [m7GMP, m^7G monophosphate]",Kd,"[8]; Kd (single-step binding, closed binding site), ITC, DcpS H268N",1.1 ± 0.6 µM
same,factor weaker interaction with closed binding site than the substrate,[8]; product vs substrate,4
same,"interaction with the second, open binding site",[8]; using ITC and NMR,not able to detect an interaction
same,formation of asymmetric conformation,Dcs1p WT (H268N) [1],preserves the asymmetric form of the complex
